Results on 4 compounds are retold here after PMC3823637 (Neuropharmacology, 2013).

Common to all, as to format: cell-based
For experiment [1], the system named is rat hypothalamic neurons (native AT1R). As to the kind of experiment: Whole cell patch recordings from neurons in rat hypothalamic slices. Conditions: for effect on Ang II-induced depolarization / effect on Ang-(1-12)-induced depolarization: antagonist/inhibitor 10 μM; for effect on Ang II-induced depolarization: pretreatment of slices by superfusion; for effect on Ang-(1-12)-induced depolarization: prior superfusion of slices. Summed up: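 Coronal hypothalamic slices (250 μm, vibratome) came from Sprague-Dawley rats, 17-20 days old, of either sex, anaesthetised with 4% isoflurane. Slices were superfused with solution gassed with 95% O2/5% CO2 at 20 ± 1°C. Current-clamp whole-cell recordings were made from neurons […] to the 3rd ventricle. Peptide was puffed by nitrogen from a micropipette at 20-30 min intervals. Slices were pretreated with losartan, PD123319 or captopril at 10 μM each.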

The target of experiment [2] is T1, AT1R (Homo sapiens, UniProt P30556).
T1 sequence (P30556 1-359): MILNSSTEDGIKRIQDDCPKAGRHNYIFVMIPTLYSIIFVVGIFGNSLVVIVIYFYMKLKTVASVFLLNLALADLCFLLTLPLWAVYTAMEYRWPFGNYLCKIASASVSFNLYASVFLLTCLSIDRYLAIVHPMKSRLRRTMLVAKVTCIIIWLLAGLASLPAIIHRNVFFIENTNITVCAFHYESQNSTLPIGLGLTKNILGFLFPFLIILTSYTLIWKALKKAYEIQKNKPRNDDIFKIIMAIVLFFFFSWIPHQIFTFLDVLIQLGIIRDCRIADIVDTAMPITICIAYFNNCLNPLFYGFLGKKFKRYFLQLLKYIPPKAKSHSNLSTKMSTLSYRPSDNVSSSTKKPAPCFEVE
The experiment is described as follows: Ca2+-based FLIPR assay, CHO/16z25 cells transiently expressing AT1R.

Experiment [3] concerns the target T1, AT1R. The following applies: 10 μM losartan; 1 μM Ang II or 10 μM Ang-(1-12), 5 min.

Consider `C[C@H](CS)C(=O)N1CCC[C@H]1C(=O)O` [captopril], for which, in experiment [1], the “effect on Ang II-induced depolarization” value is “not affected” and the “effect on Ang-(1-12)-induced depolarization” value is listed as “failed to suppress”.
For `Cc1cc(Cn2cnc3c2C[C@@H](C(=O)O)N(C(=O)C(c2ccccc2)c2ccccc2)C3)ccc1N(C)C` [PD-123319], in experiment [1], the “effect on Ang-(1-12)-induced depolarization” value was “not affected”.
On to `CC[C@H](C)[C@H](NC(=O)[C@H](Cc1ccc(O)cc1)NC(=O)[C@@H](NC(=O)[C@H](CCCNC(=N)N)NC(=O)[C@@H](N)CC(=O)O)C(C)C)C(=O)N[C@@H](Cc1c[nH]cn1)C(=O)N1CCC[C@H]1C(=O)N[C@@H](Cc1ccccc1)C(=O)O` [Ang II, angiotensin II], for which the “hypothalamic neurons depolarized of those examined” value in experiment [1] (Ang II 1 mM in micropipette, pressure ejection) is recorded as 10 of the 27. Moreover, the “membrane depolarization, mean amplitude” value in experiment [1] (Ang II 1 mM in micropipette, pressure ejection, mean ± SEM, n=10) came to 6.9 ± 0.9 mV.
Consider `CCCCc1nc(Cl)c(CO)n1Cc1ccc(-c2ccccc2-c2nn[nH]n2)cc1` [losartan], for which, at AT1R [2] (5 μM Ang-(1-12), losartan 0.1-10 μM, pre-incubated 30 min, dose-dependent), the “effect on Ca2+ response stimulated by Ang-(1-12)” value is “effectively suppressed”. Moreover, the “effect on Ang II-induced Ca2+ mobilization” value at AT1R [2] (COS-7 and CHO cells transfected with AT1R cDNA) is given as “suppressed”. Also, in experiment [1], the “effect on Ang II-induced depolarization” value is “suppressed” and the “effect on Ang-(1-12)-induced depolarization” value is given as “antagonized”. Further, the “effect on Ang-(1-12)- and Ang II-induced ERK responses” value at AT1R [3] is reported as “inhibited”.
